# Experimental data from ChEMBL document CHEMBL2311403, “Design and synthesis of potent inhibitor of apoptosis (IAP) proteins antagonists bearing an octahydropyrrolo[1,2-a]pyrazine scaffold as a novel proline mimetic” (J Med Chem, 2013).
# Key:
# [1] = Oral bioavailability in BALB/cAJcl mouse at 10 mg/kg by LC/MS/MS analysis; format: ADME, organism-based; conditions: in vivo
# Method in brief: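 Female BALB/cAJcl mice, seven weeks old, were dosed orally at 10 mg/kg and intravenously at 1 mg/mL/kg. Plasma compound concentrations were measured by LC/MS/MS.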
# [2] = system: MDA-MB-231; assay: Growth inhibition of human MDA-MB-231 cells assessed as cell viability after 3 days by CellTitre-Glo Luminescent assay; format: functional; conditions: MDA-MB-231, 72 h
# [3] = Clearance in human liver microsomes at 1 umol/l after 20 mins by LC/MS/MS analysis
# [4] = Clearance in mouse liver microsomes at 1 umol/l after 20 mins by LC/MS/MS analysis
# [5] = Lipophilicity, log D of the compound at pH 7.4; conditions: buffer
# [6] = system: Mus musculus; assay: Toxicity in athymic nude BALB/cAJcl mouse xenografted with human MDA-MB-231 cells expressing luciferase gene at 30 mg/kg, po bid measured on day 14; format: organism-based; set-up: dose 30 mg/kg, route oral; conditions: in vivo
# [7] = system: MDA-MB-231; assay: Antitumor activity against human MDA-MB-231 cells expressing luciferase gene xenografted in athymic nude BALB/cAJcl mouse assessed as tumor growth inhibition at 30 mg/kg, po bid measured on day 14 relative to control; format: functional
# [8] = Permeability of the compound by PAMPA; format: ADME; conditions: read-out: permeability
# [9] = system: MDA-MB-231; assay: Antitumor activity against human MDA-MB-231 cells expressing luciferase gene xenografted in po dosed athymic nude BALB/cAJcl mouse assessed as tumor regression administered bid measured on day 14; format: functional, organism-based
# [10] = system: MDA-MB-231; assay: Antitumor activity against human MDA-MB-231 cells expressing luciferase gene xenografted in athymic nude BALB/cAJcl mouse assessed as tumor growth inhibition at 100 mg/kg, po bid measured on day 14 relative to control; format: functional
SMILES,bioavailability [1] [%],GI50 [2] [nM],"microsomal CLint at 20 min, 1 µM [3] [µL/min/mg]","microsomal CLint at 20 min, 1 µM [4] [µL/min/mg]",logD [5],Papp [8] [×10⁻⁶ cm/s],Activity [6],T/C [7] [%],Activity [9],T/C [10] [%]
CN[C@@H](C)C(=O)N[C@H](C(=O)N1C[C@H]2CCCN2C[C@H]1C(=O)N[C@@H]1CCOc2ccccc21)C1CCOCC1,12,20,15,21,1.75,–,–,–,–,–
CN[C@@H](C)C(=O)N[C@H](C(=O)N1C[C@@H]2CCCN2C[C@H]1C(=O)N[C@@H]1CCOc2ccccc21)C1CCC(F)(F)CC1,13,15,38,2,1.94,–,–,–,–,–
CN[C@@H](C)C(=O)N[C@H](C(=O)N1C[C@H]2CCCN2C[C@H]1C(=O)N[C@H]1CCCc2ccccc21)C1CCCCC1,–,–,236,239,–,–,–,–,–,–
CN[C@@H](C)C(=O)N[C@H](C(=O)N1C[C@H]2CCCN2C[C@H]1C(=O)N[C@H](C)c1ccccc1)C1CCCCC1,63,20,82,115,–,–,–,–,–,–
CN[C@@H](C)C(=O)N[C@H](C(=O)N1C[C@H]2CCCN2C[C@H]1C(=O)N[C@@H]1CCC(=O)c2ccccc21)C1CCCCC1,30,21,154,161,–,–,–,–,–,–
CN[C@@H](C)C(=O)N[C@H](C(=O)N1C[C@H]2CCCN2C[C@H]1C(=O)N[C@@H]1CCC(F)(F)c2ccccc21)C1CCCCC1,26,18,130,208,–,–,–,–,–,–

# The next lines start with results.
bioavailability [1] [%],GI50 [2] [nM],"microsomal CLint at 20 min, 1 µM [3] [µL/min/mg]","microsomal CLint at 20 min, 1 µM [4] [µL/min/mg]",logD [5],Papp [8] [×10⁻⁶ cm/s],SMILES,Activity [6],T/C [7] [%],Activity [9],T/C [10] [%]
41,5.7,128,116,2.91,–,CN[C@@H](C)C(=O)N[C@H](C(=O)N1C[C@H]2CCCN2C[C@H]1C(=O)N[C@@H]1CCOc2ccccc21)C1CCCCC1,–,–,–,–
50,1.8,52,40,2.6,4.4,CCO[C@@H]1C[C@@H]2CN(C(=O)[C@@H](NC(=O)[C@H](C)NC)C3CCC(F)(F)CC3)[C@H](C(=O)N[C@@H]3CCOc4ccccc43)CN2C1,Non-toxic,-53,Dose-dependent effect,-62
21,8,170,147,2.56,–,CN[C@@H](C)C(=O)N[C@H](C(=O)N1C[C@H]2CC(F)(F)CN2C[C@H]1C(=O)N[C@@H]1CCOc2ccccc21)C1CCC(F)(F)CC1,–,–,–,–
6,6.2,218,232,–,–,CN[C@@H](C)C(=O)N[C@H](C(=O)N1C[C@H]2CCCN2C[C@H]1C(=O)N[C@@H]1CCCc2ccccc21)C1CCCCC1.Cl.Cl,–,–,–,–
33,11,90,129,2.17,–,CN[C@@H](C)C(=O)N[C@H](C(=O)N1C[C@H]2CCCN2C[C@H]1C(=O)N[C@@H]1CCOc2ccccc21)c1ccccc1,–,–,–,–
53,13,82,66,2.43,0.3,CN[C@@H](C)C(=O)N[C@H](C(=O)N1C[C@H]2CCCN2C[C@H]1C(=O)N[C@@H]1CCOc2ccccc21)C1CCC(F)(F)CC1,–,–,–,–
–,11,4,–,1.6,–,CN[C@@H](C)C(=O)N[C@H](C(=O)N1C[C@H]2C[C@@H](O)CN2C[C@H]1C(=O)N[C@@H]1CCOc2ccccc21)C1CCC(F)(F)CC1,–,–,–,–
